# High-throughput results as filed in PubChem.
# CFTR F508del cor: F508del CFTR correction, initial screen, CFBE line, single point. CFBE cells, YFP halide quenching; stimulated with forskolin plus potentiator P3; % fluorescence drop versus neutral controls. actives 0.36% (n = 350,000). AID 720511, 2013. activity (quench increase), % at 7.58 µM;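 active means mean added fluorescence quench of at least 8% versus neutral control, with both replicates also reaching 8%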;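 further: cells transiently co-express mutant CFTR-F508del with the halide-sensitive YFP; corrector assay measuring rescue of mutant channel to the surface after 24 h compound exposure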
# E-selectin induc: E-selectin induction in HUVECs, primary screen, imaging, HUVEC, immunofluorescence imaging, single point; P16581; normalized: neutral wells 0, TNF-alpha wells 100; activation, % at 7.58 µM; actives 0.37% (n = 260,000);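 active means mean E-selectin-positive cell signal at least 10% of the positive control, reached in at least 60% of replicates, without over 20% cell loss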
# Target sequence (P16581 whole entry, looked up): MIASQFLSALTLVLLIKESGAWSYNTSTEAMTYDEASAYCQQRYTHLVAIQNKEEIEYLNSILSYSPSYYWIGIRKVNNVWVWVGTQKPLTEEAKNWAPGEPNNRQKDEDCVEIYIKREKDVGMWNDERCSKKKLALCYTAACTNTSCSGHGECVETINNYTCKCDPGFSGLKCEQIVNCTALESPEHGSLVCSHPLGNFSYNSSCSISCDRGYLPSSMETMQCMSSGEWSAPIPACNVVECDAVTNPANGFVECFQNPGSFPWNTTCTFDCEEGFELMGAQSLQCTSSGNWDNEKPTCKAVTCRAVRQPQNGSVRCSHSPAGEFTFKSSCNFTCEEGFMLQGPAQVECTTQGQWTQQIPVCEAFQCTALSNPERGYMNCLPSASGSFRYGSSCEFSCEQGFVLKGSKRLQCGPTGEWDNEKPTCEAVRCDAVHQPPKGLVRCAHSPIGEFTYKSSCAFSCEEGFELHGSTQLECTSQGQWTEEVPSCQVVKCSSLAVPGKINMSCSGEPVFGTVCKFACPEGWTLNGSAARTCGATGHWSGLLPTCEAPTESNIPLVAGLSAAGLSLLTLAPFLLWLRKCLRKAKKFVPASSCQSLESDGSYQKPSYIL
#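 material = human umbilical vein endothelial cells (HUVEC), E-selectin induction | quantity = 3,000 cells/well | medium = EGM-2 growth medium on 0.1% gelatin-coated wells | technique = immunofluorescence imaging | read-out basis = % PE-positive cells | control set = TNF-alpha positive control, DMSO neutral control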
# miR122 inh: miR-122 Renilla sensor signal increase in Huh7, primary screen, miR-122 inhibitor project, cell-based, single point, plate reader | Huh7 miR-122 Renilla luciferase sensor, 48 h; neutral wells = 0, positive control = 100 | activation (reporter increase), % at 12.5 µM | actives 0.3% (n = 340,000);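 active means mean replicate activation score at least 90 and every replicate individually at or above 90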;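 further: higher luciferase means less miR-122 activity so hits act as miR-122 inhibitors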
# DENV2 CPE rescue: inhibitors of DENV2 cytopathic effect, primary screen, cell-based, plate reader, single concentration. DENV2-infected cells, cytopathic effect rescue. CPE inhibition, % at 9.99 µM. actives 1.7% (n = 350,000). AID 651640, 2012; in the data active means CPE inhibition above about 20%, passing the limit was not always enough; tested in BHK-21 cells;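 further: 0% = median of neutral control wells and 100% = median of positive control wells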
# ERAP1 inh: human ERAP1 aminopeptidase inhibitors, primary screen, biochemical, single point, plate reader | Endoplasmic reticulum aminopeptidase 1 (Homo sapiens), Q9NZ08 | recombinant ERAP1, Leu-AMC fluorescence, 60 min | inhibition, % at 10.7 µM | actives 0.15% (n = 340,000) | AID 652197, 2013;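 active means mean replicate inhibition of at least 30%, or all replicates individually reaching that 30% level; inactive means mean below 30% and not every replicate reaching it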;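 further: 0% = neutral control wells and 100% = L-leucinethiol positive control wells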
# GSIS activator: GLuc luminescence reporter in INS-1E cells, primary screen for activators of glucose-dependent secretion of insulin; actives 0.61% (n = 370,000); activation, % at 16.6 µM; INS-1E GLuc reporter insulin secretion, 2-3 h;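 active means lowest replicate activation of at least 40%, so every replicate reaches that level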;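 further: 0% = median of neutral control wells and 100% = median of IBMX positive control wells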
# Starred values were filed as active, the others as inactive; · = no result shown; ! = not active in a repeat; [ ] = remark or other dose. The list is not random: actives were taken first. Their share in the collection is about 2.6%.
SMILES,CFTR F508del cor,E-selectin induc,miR122 inh,DENV2 CPE rescue,ERAP1 inh,GSIS activator
C[C@H](CO)N1C[C@H](C)[C@H](CN(C)S(=O)(=O)c2cn(C)cn2)Oc2c(NC(=O)c3nc4ccccc4s3)cccc2C1=O,2.1,-0.1,-4.8[16.7 µM],11.7,1.1,-10.3
Cc1noc(C)c1S(=O)(=O)N(C)C[C@H]1Oc2ccc(NS(=O)(=O)c3cccs3)cc2C(=O)N([C@@H](C)CO)C[C@H]1C,2.3,-0.5,-0.2[16.7 µM],19.6,0.2,3.5
C#CCOCCOCCOCCNc1nc(N2CCN(C(=O)[C@H](CCCN=C(N)N)n3cc(C(N)[C@@H](C)CC)nn3)CC2)nc(N2CCN(C(=O)[C@H](CC(N)=O)n3cc([C@@H](N)C(C)C)nn3)CC2)n1 (stereo partly specified),-0.6,0.0,-2.1,36.5*,-3.6,16.2
COc1ccccc1-c1cn(CC[C@@H]2CC[C@H](NC(=O)C3CCCC3)[C@@H](CO)O2)nn1,-0.9,-0.1,·,1.3,-6.1,2.9
CCCCc1c(-c2ccc(F)cc2F)ncn1CCc1ccccc1OC,0.6,-0.2,·,0.3,2.0,119.6*
CC(=O)O[C@H]1C(=O)[C@]2(C)[C@H]([C@H](OC(=O)c3ccccc3)[C@]3(O)C[C@H](OC(=O)[C@H](O)[C@@H](NC(=O)c4ccccc4)c4ccccc4)C(C)=C1C3(C)C)[C@]1(OC(C)=O)CO[C@@H]1C[C@@H]2O,10.2*,0.4,17.4,0.2,-5.6,-13.7
O=C1[C@H](Cc2ccc(F)cc2)CCn2cc(nn2)COC[C@H]2CCCN12,·,·,·,·,·,0.9
COc1ccc(NC(=O)Nc2ccc3c(c2)C(=O)N([C@H](C)CO)C[C@@H](C)[C@@H](CN(C)S(=O)(=O)c2ccccc2)OCCCC[C@H](C)O3)cc1,-0.2,·,10.6[16.7 µM],-0.8,-1.8,14.5
O=C(C[C@H]1CC[C@H]2[C@@H](COC[C@H](O)CN2Cc2cc(F)ccc2F)O1)N[C@H]1CCN(Cc2ccccc2)C1,-0.8,0.0,-6.6[16.7 µM],0.4,-2.0,-1.3
O=C(O)c1cccc(-c2csc(C(O)c3cccc(Cl)c3)n2)c1 (stereo unspecified),0.8,0.2,-2.8,45.9*,-6.4,10.9
CC1(C)Cc2c(cnn2-c2ccc(F)cc2)C(NC(=O)c2ccc(=O)oc2)C1 (stereo unspecified),-1.5,0.4,1.4,70.1*,1.7,-1.1
C[C@@H]1CN([C@H](C)CO)C(=O)c2cccc(NS(=O)(=O)c3ccc(F)cc3)c2O[C@H]1CN(C)S(=O)(=O)c1cn(C)cn1,-1.4,0.2,4.8[16.7 µM],-6.7,-2.2,10.8
CC(C)NC(=O)N(C)C[C@H]1Oc2ccc(NC(=O)Cc3ccccc3)cc2C(=O)N([C@H](C)CO)C[C@@H]1C,1.9,0.6,-0.5[16.7 µM],51.8*!,-3.0,5.9
C[C@H](CO)N1C[C@H](C)[C@H](CN(C)Cc2ccc(C(F)(F)F)cc2)Oc2ccc(NC(=O)Nc3ccccc3)cc2CC1=O,-3.8,-0.2,0.0[16.7 µM],25.3*,-3.3,-14.7
Cc1noc(C)c1S(=O)(=O)Nc1ccc2c(c1)CC(=O)N([C@@H](C)CO)C[C@@H](C)[C@@H](CN(C)C(=O)Nc1cccc3ccccc13)O2,-2.8,-8.0,0.8[16.7 µM],·,2.5,-3.2
C[C@H](CO)N1C[C@H](C)[C@@H](CN(C)C(=O)c2ccncc2)Oc2ncc(C#CC3CC3)cc2C1=O,1.3,3.9,-6.9[16.7 µM],·,·,2.0
O=C(C[C@H]1CC[C@@H](NC(=O)Nc2ccc3c(c2)OCO3)[C@@H](CO)O1)NCc1ccc2c(c1)OCO2,2.1,0.3,·,20.3*,-3.9,-16.0
COc1ccc(-c2ccc([C@@H]3[C@@H](CO)N4CCCCN(CC5CCOCC5)C[C@H]34)cc2)cc1,0.9,-0.2,20.9[16.7 µM],47.7*,-1.6,15.6
COc1ccccc1CN1CC(C(=O)NCc2nccn2C)CCC1=O (stereo unspecified),-2.4,·,2.9,31.1*,1.2,·
Cc1noc(C)c1S(=O)(=O)Nc1cccc2c1O[C@@H](CN(C)S(=O)(=O)c1ccccc1)[C@@H](C)CN([C@H](C)CO)C2=O,-0.6,-0.3,2.5[16.7 µM],11.2,-5.8,6.9
COc1ccc(OC)c(S(=O)(=O)N/N=C\c2ccc3c(c2)OCO3)c1,-5.6,·,104.9*,0.0,-2.3,11.7
